Screen size: about 340,000 compounds; about 1,100 (0.32%) were called active.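 How the source made its calls: active means inhibition above a set limit, near 3 SD of compounds lacking own fluorescence (cut at about 54% in these data); inactive means the rest.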 This excerpt belongs to a sample that is enriched for actives.

A word on the inhibition: it is the drop in the measured response relative to a control, in per cent.

This test concerns beta-arrestin 1 C-terminal peptide binding to AP2 beta2-adaptin appendage (human). The test can be described thus: blockers of arrestin peptide association with AP2 adaptin – biochemical, GPCR trafficking, flow cytometry, primary screen (AID 504490).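 Further: plate controls were DMSO wells for no effect and 5 µM unlabelled arrestin peptide for full effect.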 The conditions noted are these: FITC-arrestin peptide / GST-AP2 beads, at 10 µM, hits give high values, AP2 beta2 appendage carries R879A mutation. An outline of the steps: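 System: GST-AP2 R879A bound to glutathione beads, E. coli-expressed. Also added: 50 nM FITC-arrestin peptide. Schedule: compound with beads 12 min RT, then probe 1 h RT. Signal: bead flow cytometry, FITC channel. Read-out basis: percent response.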
(A flow cytometer gives signals particle by particle.)
Turning to `CCn1c(C)nc2cc(C(=O)NNS(=O)(=O)c3ccc(C)cc3C)ccc21`, the inhibition was -9.91% (inactive). Take `CC1CCN(C(=O)COC(=O)c2cc(=O)[nH]c3ccccc23)CC1`: the inhibition was -3.58% (inactive). As to `O=S(=O)(/N=C(/Nc1ccccn1)c1ccccc1)c1ccc(Cl)cc1`, the inhibition is 2.67% (inactive). `CC1CN(CC(=O)NC(C)c2ccccc2)CC(C)O1` (configuration not stated): the inhibition is 0.77% (inactive). Next, `COc1ccccc1CNC(=O)c1cc(=O)c2ccccc2o1`: 2.61% (inactive); `Cc1ccc(C2(C)NC(=O)N(CC(=O)Nc3ccccc3C(=O)N3CCCCC3)C2=O)cc1` (configuration not stated): 56.8% (active); `CN(CCc1cn[nH]c1)C(=O)CC1C(=O)NCCN1Cc1cccc(Oc2ccccc2)c1` (configuration not stated): 9% (inactive). The value for `CC(=O)c1cccc(OCC(=O)OCC(=O)Nc2cc(S(=O)(=O)N3CCCCC3)ccc2C)c1` was 38.5% (inactive); that for `CC(=O)Nc1ccc(S(=O)(=O)N2CCC(N(C)CCC(C)C)CC2)cc1` was -0.3% (inactive). Next, `Cc1ccc(C)c(N(CC(=O)NCc2ccco2)C(=O)CCC(=O)Nc2ccccn2)c1`: -8.6% (inactive).

With `COc1ccccc1CNC(=O)COC(=O)c1cccs1`, the inhibition is -6.34% (inactive). The value for `CC(C)(Oc1ccc(Cl)cc1)C(=O)OCC(=O)NCCc1ccc(S(N)(=O)=O)cc1` was 19% (inactive); that for `CC(C)[C@H](NC(=O)N1CCn2c1nc1ccccc12)C(=O)NC1CC1` was 35.9% (inactive).

For `COC(=O)c1cc(NC(=O)c2nn(C)c(=O)c3ccccc23)cc(C(=O)OC)c1`, the inhibition was 66.5% (active). With `Cc1ccc2nsnc2c1S(=O)(=O)N1CCCC1C(=O)O` (configuration not stated), the inhibition is 19.9% (inactive). Consider `CCOC(=O)N1CCN(C(=O)CNC(=O)Cc2ccc(Cl)cc2)CC1`, for which the inhibition is 87.5% (active).

`N#Cc1c(N)n(CCOC(=O)c2ccc(Cl)cc2)c2nc3ccccc3nc12`: the inhibition is 3.34% (inactive).

As to `CC(=O)Nc1ccc(NC(=O)CSC2=NS(=O)(=O)c3ccccc3N2)cc1`, the inhibition is 22% (inactive). Consider `Cc1cccc(Oc2c([N+](=O)[O-])c(=O)n(C)c3ccccc23)c1`, for which the inhibition was 8.99% (inactive). The value for `O=C(C1CCCO1)N1CCN(S(=O)(=O)c2ccc(Br)cc2)CC1` (configuration not stated) was 54.4% (active). As to `O=C(c1ccc(Cl)s1)N(Cc1nnc(-c2ccccc2Cl)o1)C1CC1`, the inhibition was -9.93% (inactive).

For `Cn1c(=O)c2c(nc(N/N=C/c3cccs3)n2Cc2ccc(Br)cc2)n(C)c1=O`, the inhibition is 70.5% (active). `O=C(NNC(=O)C1C2CCC(C2)C1C(=O)O)c1ccc(Cl)cc1` (configuration not stated): the inhibition was 10.1% (inactive). For `C=CC(=O)Nc1ccc(Nc2ccnc(Nc3ccc(N4CCN(C)CC4)cc3)n2)cc1`, the inhibition is 55.9% (active). Turning to `Cn1cc(CCC(=O)N2CCCC(C(=O)c3ccc(C(C)(C)C)cc3)C2)cn1` (configuration not stated), the inhibition is 5.89% (inactive). For the molecule `COc1ccc(-c2nnc(-c3ccc4ccccc4c3)o2)cc1`, the inhibition was 5.64% (inactive). The value for `Cc1ccc(C)c(Cn2cnc3c(oc4ccccc43)c2=O)c1` was 29.7% (inactive); that for `NS(=O)(=O)c1ccc2nc(NC(=O)C3=COCCO3)sc2c1` was 58.1% (active); that for `COc1cc2c(cc1NC(=O)CN1CCN(S(=O)(=O)c3ccc(F)cc3)CC1)oc1ccccc12` was 11.4% (inactive). In the case of `Cc1cc(/C=C2\SC(=Nc3ccc(N4CCOCC4)cc3)N(C)C2=O)c(C)n1-c1cccnc1`, the inhibition was -3.18% (inactive).

As to `CCOC(=O)N1CCN(C(=O)Cc2ccc(-n3c(=S)[nH]c4ccccc4c3=O)cc2)CC1`, the inhibition is -0.7% (inactive). For `Cn1c(=O)c2sccc2n(Cc2ccc(Br)cc2)c1=O`, the inhibition is -7.24% (inactive). The value for `Cc1cccc(Nc2ccccc2C(=O)NCc2ccco2)c1C` was 99.8% (active). In the case of `O=c1[nH]c2ccccc2n2c(-c3ccccc3)nnc12`, the inhibition is 55.3% (active). As for `O=C(CC12CC3CC(CC(C3)C1)C2)NCc1ccco1`, the inhibition was 5.06% (inactive). Consider `CCOc1ccc(C(=O)NC2CCN(CC(=O)NCc3cccs3)CC2)cc1`, for which the inhibition is 54.6% (active). Next, `Cc1ccc(C(=O)NC(C)c2ccccc2)cc1Br` (configuration not stated): -2.36% (inactive).

In the case of `Cc1noc(C)c1CSc1nnc2ccc3ccccc3n12`, the inhibition was -1.44% (inactive). Consider `COc1cccc(C(=O)n2ccc(-c3cccs3)n2)c1`, for which the inhibition was 4.99% (inactive). Regarding `Cc1cc(C)c(-c2c(O)c3ccccc3n(C)c2=O)c(C)c1`, the inhibition is 3.35% (inactive). Regarding `O=C(CN1C(=O)NC2(CCCCCC2)C1=O)NCc1ccc(F)cc1`, the inhibition was 13.2% (inactive). The value for `COc1cccc(OCC(O)CNC(=O)c2oc3c(C)c(C)ccc3c2C)c1` (configuration not stated) was 2.32% (inactive); that for `CCc1ccc(N(CC(=O)Nc2sc3c(c2C(=O)OC)CCCC3)S(C)(=O)=O)cc1` was -5.8% (inactive). The value for `CC(NCCc1ccc(S(N)(=O)=O)cc1)C(=O)NCc1ccccc1` (configuration not stated) was 57.4% (active); that for `O=C(CCNC(=O)c1ccccc1Cl)NCc1ccco1` was -2.42% (inactive); that for `Cc1ccccc1Cn1c2ccccc2c2cnn(CC(=O)NCc3ccco3)c(=O)c21` was -0.8% (inactive).

For the molecule `CC(C)(C)c1cnnn1-c1ccc([N+](=O)[O-])cc1`, the inhibition was -1.38% (inactive).

On to `Cn1c(SCc2nc3ccccc3s2)nnc1-c1ccc2c(c1)OCO2`, for which the inhibition is -3.99% (inactive). Next, `O=C(Cc1cccs1)Nc1nnc(SCc2ccc(F)cc2)s1`: 0.35% (inactive); `COc1cc2c(cc1OC)C(c1ccccc1Br)NC(=O)C2` (configuration not stated): -7.73% (inactive). Next, `COc1cc(/C=C/C(=O)OCC(=O)c2ccccc2)cc(OC)c1OC`: 10% (inactive); `COc1cccc(-n2c(SCC(=O)c3c[nH]c4ccccc34)nc3ccccc3c2=O)c1`: 105% (active). Next, `Cc1nc2c(ncn2-c2ccccc2)c(=O)n1NC(=O)CN1CCCC1`: -8.96% (inactive); `CCCCNC(=O)C1CCCN(S(=O)(=O)c2ccc(S(=O)(=O)NCC(C)C)cc2)C1` (configuration not stated): 4.41% (inactive). On to `COc1cc2c(cc1NC(=O)COC(=O)/C=C/c1ccccc1)oc1ccccc12`, for which the inhibition was 105% (active). The value for `COc1ccc(-c2[nH]ncc2CN(C)Cc2c(C)n[nH]c2C)c(OC)c1` was 6.55% (inactive); that for `COc1ccc(C2(CNC(=O)C(c3ccccc3)c3ccccc3)CCOCC2)cc1OC` was -2.16% (inactive); that for `CCOC(=O)N1CCN(C(=O)C(C)NC(=O)c2ccco2)CC1` (configuration not stated) was 47.5% (inactive). The value for `O=C(C1CCCN1S(=O)(=O)c1ccc(Br)cc1)N1CCOCC1` (configuration not stated) was -2.49% (inactive).

On to `CCC(CC)c1nnc(NC(=O)c2nn(C)c(=O)c3ccccc23)s1`, for which the inhibition is -0.4% (inactive). The value for `CC(=O)N1C(=O)/C(=C2\SC(=S)N(NC(=O)c3ccc(O)cc3)C2=O)c2ccccc21` was 7.23% (inactive); that for `CCN(CC)Cc1c(C(=O)N/N=C/c2cccc(OCc3ccc(F)cc3)c2)nnn1-c1nonc1N` was -0.16% (inactive). Next, `COc1ccc(C(=O)Nc2ccc(-n3nncc3C(C)(C)C)cc2)cc1`: -18.4% (inactive). Next, `Cc1cc(/C=C2\SC(=O)N(C)C2=O)c(C)n1-c1cccc(C(=O)O)c1`: 54.7% (active); `Cc1ccc(-c2cccc([C@H]3[C@@H]4C=CC[C@@H](C)[C@@H]4C(=O)N3Cc3ccccc3)c2)cc1`: -6.59% (inactive); `COc1ccc(C2c3[nH]c4ccccc4c3C[C@H]3C(=O)N(CC(C)C)CC(=O)N23)c(OC)c1` (some centres not stated): -2.46% (inactive). For the molecule `COc1ccc(NC(=O)c2sc(N3CCOCC3)nc2-c2ccccc2)c(OC)c1`, the inhibition is 18.7% (inactive). Take `CCCCNC(=O)C1CCC(=O)N1CCc1ccccc1` (configuration not stated): the inhibition is -2.64% (inactive). Next, `Brc1ccccc1C1N=C(c2ccccc2)NO1` (configuration not stated): -3.82% (inactive). The value for `c1ccc(Cc2ccc(OCCn3ccnc3)cc2)cc1` was -5.61% (inactive); that for `CC(=O)c1c(C)[nH]c(C(=O)COC(=O)CCOc2ccc(C)cc2)c1C` was 5.24% (inactive); that for `CC(CN1CCOCC1)OC(=O)c1ccc(Cl)cc1Cl` (configuration not stated) was 8.15% (inactive).

`Cc1ccc(S(=O)(=O)N2CCN(C(=O)Cn3c(=O)cnc4ccccc43)CC2)c(C)c1`: the inhibition was -13.3% (inactive). Next, `Cc1cccc(C(=O)OC(C)CN2CCCC2)c1` (configuration not stated): 14.8% (inactive). Next, `Cc1ccc(CN2C(=O)CCC2C(=O)NCCCN2CCCCC2C)cc1` (configuration not stated): 102% (active); `O=[N+]([O-])c1ccccc1N/N=C1\CCc2ccccc21`: -6.42% (inactive). Next, `O=P(c1ccc2c(c1)OCCO2)(N1CCOCC1)N1CCOCC1`: 1.28% (inactive); `CCOC(=O)c1sc(NC(=O)CSc2nc(O)c(Cc3ccccc3)c(=O)[nH]2)nc1C`: 45.5% (inactive); `CN=C1S/C(=C\c2c(OC)cc(OC)cc2OC)C(=O)N1C`: 7.51% (inactive).

Regarding `Cc1cccn2c(=O)c(/C=C(\C#N)C(N)=O)c(N3CCCCCC3)nc12`, the inhibition was -21.3% (inactive).

As for `O=C(NCCc1ccccn1)c1cc(-c2ccc(Cl)cc2)nc2ccccc12`, the inhibition is 13.5% (inactive).

`Cc1ccc(S/C(=N\S(=O)(=O)c2ccc(Cl)cc2)c2ccccc2)cc1`: the inhibition is 2.53% (inactive).

Regarding `COc1ccc(-n2ncc3c2CC(C)(C)CC3NC(=O)CCc2c(C)noc2C)cc1` (configuration not stated), the inhibition was 5.75% (inactive). The value for `CC(=O)N(C1=C(Cl)C(=O)c2ccccc2C1=O)c1ccc(C(=O)O)cc1` was 64.7% (active). As for `Cc1ccccc1NC(=O)CCNS(=O)(=O)c1ccc2[nH]c(=O)oc2c1`, the inhibition was -8.2% (inactive).

With `COc1ccc2c(CC(=O)N3CCc4cc(OC)c(OC)cc4C3)coc2c1`, the inhibition was -6.31% (inactive). `COc1ccc(CCNc2ncnc3c2nnn3Cc2ccccc2)cc1`: the inhibition was 56% (active). As to `CCc1ccc(NC(=O)Nc2ccncc2)cc1`, the inhibition is 0.23% (inactive). The value for `Cc1ccc(Nc2ccc(C(N)=O)cc2[N+](=O)[O-])cc1` was 54.7% (active); that for `O=C(NC1=CC(=O)c2ccccc2C1=O)c1ccccc1` was 19.2% (inactive); that for `C=CCOc1c(CNn2cn[nH]c2=S)cccc1OC` was 0.65% (inactive). The value for `CN(C)c1ccc(C2N(C)C(=O)c3ccccc3N2C)cc1` (configuration not stated) was -7.07% (inactive).

These data come from PubChem BioAssay AID504490 (NMMLSC, 2011).
